ZTA counter = ZTA (EBV) inhibition in EBNA-1 counter-screen | ZTA-DNA binding, fluorescence polarization | P03206 | inhibition, % at 11 µM | 320,000 tested, 0.15% active; in the data active = inhibition above about 33%
Target sequence (P03206 whole entry, looked up): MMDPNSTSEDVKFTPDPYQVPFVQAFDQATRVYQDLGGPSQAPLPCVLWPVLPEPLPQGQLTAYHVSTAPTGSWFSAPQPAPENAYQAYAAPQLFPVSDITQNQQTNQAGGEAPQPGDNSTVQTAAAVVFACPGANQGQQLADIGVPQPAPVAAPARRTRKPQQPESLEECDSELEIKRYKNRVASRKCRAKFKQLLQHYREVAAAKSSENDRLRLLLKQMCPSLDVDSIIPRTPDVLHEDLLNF
HCV core dimer = HCV core protein dimerization inhibition; inhibition, % at 5 µM; 300,000 tested, 0.33% active; AID 1899; TR-FRET GST/Flag-core106 dimerization, 1536-well;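 active = inhibition above the mean of all tested compounds plus 3 SD, set per screening campaign, cut at about 45% in these data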
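System: GST/Flag-tagged HCV core106 proteins. Incubation: compound-protein-antibody incubation 4 h at 22.5 °C. Technique: HTRF with 340 nm excitation, 617/671 nm emission. Medium: KF-containing HEPES buffer, pH 7.45, DTT, CHAPS, BSA. Read-out: inhibition (%) from 671 over 617 nm ratio. Also added: Eu(K)-anti-GST 90 ng/mL plus XL665-anti-Flag 1 µg/mL.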
GPR7 antagonist = blocks human GPR7 receptor signaling; P48145; GPR7-expressing cells, fluorescence antagonist assay; inhibition, % at 4.4 µM; 290,000 tested, 1.1% active; AID 1861; in the data active = inhibition above about 16%, passing the limit was not always enough;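 note: cells stimulated with the agonist NPW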
EBV gp42 inh = EBV gp42 inhibition; Fluorescence polarization binding assay, mP read-out; inhibition, % (tested at 21.74 µM); 220,000 tested, 0.42% active; Q1HVG2; in the data active = inhibition above about 50%
Target sequence (Q1HVG2 whole entry, looked up): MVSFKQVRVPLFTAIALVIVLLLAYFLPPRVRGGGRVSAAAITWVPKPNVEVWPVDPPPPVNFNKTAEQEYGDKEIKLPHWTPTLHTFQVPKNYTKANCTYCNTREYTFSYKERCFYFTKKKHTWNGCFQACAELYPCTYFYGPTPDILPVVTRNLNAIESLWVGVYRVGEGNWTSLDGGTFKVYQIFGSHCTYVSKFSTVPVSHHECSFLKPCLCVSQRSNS
HCV NS3 hel inh = inhibitors of Hepatitis C virus NS3 helicase; AID 1800; NS3 helicase DNA unwinding, Cy5 molecular beacon fluorescence; 290,000 tested, 0.56% active; inhibition, % at 10.9 µM;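 active = inhibition above the mean of all tested compounds plus 3 SD, set per campaign, cut at about 35% in these data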
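test system = hepatitis C virus NS3 helicase domain fragment enzyme | reagent = annealed dual-labelled DNA beacon duplex, ATP-started | times = 1 h at 25 °C | detection = Cy5 fluorescence, 0 and 60 min reads | read-out basis = percent inhibition from t60/t0 fluorescence ratio | control set = DMSO and thioflavine S | replication = one well per compound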
EBNA-1 inh = blocks EBNA-1 binding to DNA; EBNA-1 DNA binding, fluorescence polarization; inhibition, % at 14.8 µM; 300,000 tested, 0.34% active; AID 1950; in the data active = inhibition above about 28%
NS3 hel confirm = HCV NS3 helicase inhibition, confirmation assay; shares compounds with HCV NS3 hel inh; NS3 helicase DNA unwinding, Cy5 molecular beacon fluorescence; inhibition, % at 10.9 µM; 1,600 tested, 31% active;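 active = inhibition above the mean of all tested compounds plus 3 SD, cutoff set per campaign, cut at about 36% in these data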
FID counter trip = displaces DNA intercalator in HCV helicase counter-screen; inhibition, % at 7.9 µM; 1,600 tested, 4% active; DNA fluorescent intercalator displacement, fluorescence; shares compounds with HCV NS3 hel inh; AID 1945; in the data active = inhibition above about 37%;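 note: higher means more displacement of ethidium bromide from the DNA hairpin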
A number is an active result; – = inactive; · = not tested or not shown. Shown are actives, neighbours in structure and some others; about 2.3% of the full set was active somewhere.

SMILES	ZTA counter	HCV core dimer	GPR7 antagonist	EBV gp42 inh	HCV NS3 hel inh	EBNA-1 inh	NS3 hel confirm	FID counter trip
Cc1ccc(NC(=O)CN2C(=O)S/C(=C\C(=O)Nc3ccc(Cl)cc3)C2=O)cc1	–	–	–	–	41.4	–	–	–
Oc1ccc(/C=N/Nc2cc(N3CCCC3)nc(N3CCCC3)n2)cc1O	–	–	–	–	56.2	–	–	–
O=C(N/N=C/c1cc(Br)c(Br)o1)c1ccc2c(c1)OCCO2	–	–	–	–	36.8	–	–	–
Cc1cc(C)n(-c2ccc(C(=O)OCC(=O)c3ccc(Br)s3)cc2)n1	–	–	–	–	50.4	–	–	–
C/C(=N\NC(=O)C1COc2ccccc2O1)c1ccc(N2CCOCC2)cc1 (centres undefined)	–	–	–	–	–	–	·	·
NC(=S)N/N=C\c1c(OCc2ccccc2Cl)ccc2ccccc12	–	–	–	–	36	–	–	–
Cc1cc(/C=N/NC(=O)C(O)(c2ccccc2)c2ccccc2)c(C)n1-c1ccc(C(=O)O)cc1	–	–	–	–	38.5	–	–	–
O=C(Nc1cc(S(=O)(=O)Nc2ccc(Cl)cc2)ccc1O)c1ccc(S(=O)(=O)N2CCCCCC2)cc1	–	–	–	–	44.8	–	–	–
Cc1ccc(-c2cc(-c3ccco3)c3c(N)c(C(=O)NN)oc3n2)cc1	–	–	–	–	42	–	–	–
CC(C)=CCN1CCN(Cc2cc(C(C)C)n[nH]2)CC1CCO (centres undefined)	–	–	–	–	–	–	·	·
O=C1CC(c2ccco2)CC(O)=C1C=Nc1cc(Cl)ccc1O (centres undefined)	–	–	–	–	42.5	–	–	–
Cc1cccc(CNCc2ccccc2)c1	–	–	–	–	38.5	–	–	–
CCCc1cc(=O)[nH]c(SCC(=O)NCc2ccc3c(c2)OCO3)n1	–	–	–	·	–	–	·	·
COc1ccccc1/C=C(/C(=O)OCC(=O)NCc1ccccc1)c1ccccc1	–	–	–	–	–	–	·	·
COc1ccc(N=Nc2[nH]c3ccc(C)cc3c2O)cc1	–	–	–	–	–	–	·	·
Cc1ccc(-c2cc(-c3ccco3)c(C#N)c(=O)[nH]2)cc1	–	–	–	–	42.0	–	–	–
Cc1cccn2c(=O)c3cc(S(=O)(=O)c4ccccc4)c(=N)n(Cc4ccco4)c3nc12	–	–	–	–	–	–	·	·
Cc1ccc(S(=O)(=O)NC(=O)c2cc(C)n(C3CC3)c2C)cc1	–	–	–	–	38	–	–	–
Cc1ccc(-c2csc(/C(C#N)=C(\O)CCl)n2)cc1	·	·	–	–	–	·	·	·
Clc1cccc(C2Nc3cccc4cccc(c34)N2)c1Cl	–	–	–	·	49.2	–	–	–
O=C(O)COc1ccc(/C=C/C(=O)c2ccc(C3CCCCC3)cc2)cc1	–	–	–	·	–	–	·	·
CCCc1nc2sc3ccccc3c(=O)c2c(=O)n1Cc1ccco1	·	·	–	–	46.4	·	–	–
Cc1cc(N=Cc2c(O)ccc3cc(Br)ccc23)no1	–	–	–	–	37	–	–	39
Oc1ccc(Br)cc1CNc1cccc2cccnc12	–	–	–	·	–	–	·	·
NC(=O)c1c(NC(=O)Cc2ccccc2)sc2c1CCN(Cc1ccccc1)C2	–	–	–	·	–	–	·	·
CCC(CC)CN1C(Nc2ccccc2)=NC[C@@H]1C	–	–	–	·	–	–	·	·
O=[N+]([O-])c1ccc(N2CCN(S(=O)(=O)c3ccc4ccccc4c3)CC2)cc1NCC1CCCO1 (centres undefined)	–	–	–	–	53.3	–	–	–
Cc1cc(OCC(=O)Nc2sc3c(c2C#N)CC(C)(C)NC3(C)C)c(C(C)C)cc1Cl	–	–	–	·	–	–	·	·
CCOc1ccc(N(CC(=O)NCCc2ccccc2)C(=O)c2csnn2)cc1	–	–	–	·	–	–	·	·

Screening data from PubChem.
